Measured values from different studies.
Each line is one published result; the experiments were not run side by side.

SMILES	cell line	observed	action	technique	time	setting	IC50 [µM]
CC(C)c1ccccc1S(=O)(=O)c1cc(N)c2ncccc2c1[N+](=O)[O-]	FaDu	cell growth or viability			72 h		> 20
Cc1ccc(S(=O)(=O)N[C@@H](Cc2ccccc2)C(=O)CCl)cc1	THP-1	TNF-α release	inhibitor		17 h	LPS-stimulated	1.08
CCCCCC/N=C1\c2cc(C(N)=O)nc3c(N)c(Cl)c(N)c(c23)N1C	Calu-3	cell growth or viability					0.86
NCCc1ccc(O)c(O)c1	FaDu	cell growth or viability			72 h		> 20
C=CCn1c(-c2ccc(Cl)cc2)nc2ccccc21	MCF7	cell growth or viability		MTT			79
O=c1cc(-c2ccc(O)c(O)c2)oc2cc(O)cc(O)c12	HEp-2	cell growth or viability		WST-1	48 h		10.7
COc1c2c(cc3c1OCO3)[C@]13C=C[C@H](OC)C[C@H]1N(C2)C[C@H]3OC(=O)c1cccc(C)c1	SAOS-2	cell growth or viability		WST-1			> 10
CC(C)[C@H](N)c1nc2cc(-c3ccncc3F)sc2c(=O)[nH]1	CAPAN-1	cell growth or viability		MTT			0.049
COc1ccc(CC(C)NCC(O)c2ccc(O)c(NC=O)c2)cc1 (centres unmarked)	THP-1	TNF-α release	inhibitor		17 h	LPS-stimulated	0.006
CC(C)(C=O)Cc1cc(C(C)(C)C)c(O)c(C(C)(C)C)c1	FaDu	cell growth or viability			72 h		> 20
COc1cc(Nc2nccc(-c3cnn4nc(OC)ccc34)n2)cc(C(F)(F)F)c1	J82	cell growth or viability		ATP luminescence			0.85
O=c1[nH]cc(S(=O)(=O)Nc2cccc(-c3nnc(-c4cccc(Cl)c4)o3)c2)c(=O)[nH]1	NCI-H441	cell growth or viability		MTT	24 h		4.29
COc1c(C)c(OC)c2c(c1C)OC(c1ccccc1)CC2=O (centres unmarked)	FaDu	cell growth or viability		SRB	72 h		> 50
Cc1cc(-c2nc(C(=O)Nc3cc4oc(N5CCOCC5)nc4nc3N3CC[C@@H](O)C3)co2)ccn1	A20	cell growth or viability			5 days		2.45
COc1ccc(-c2nc3ccccc3n2Cc2ccccc2)cc1OC	MCF7	cell growth or viability		MTT			22.2
CC(C)NCC(O)c1cc(O)cc(O)c1 (centres unmarked)	THP-1	TNF-α release	inhibitor		17 h	LPS-stimulated	0.6
CC[C@@H](C)[C@H](N)C(=O)N1Cc2ccccc2C1	NOMO-1	cell growth or viability		ATP luminescence	48 h		4.18
Cc1ccc2nc(-c3ccco3)n(Cc3ccccc3)c2c1	MCF7	cell growth or viability		MTT			41.5
CCCCCCCCCCCC(=O)Oc1c(C)c(O)c(C(=O)/C=C/c2ccccc2)c(OC)c1C	FaDu	cell growth or viability		SRB	72 h		> 50
CC(=O)O[C@H]1C(=O)[C@@]2(C)[C@H]([C@H](OC(=O)c3ccccc3)[C@]3(O)C[C@H](OC(=O)[C@H](O)[C@@H](NC(=O)c4ccccc4)c4ccccc4)C(C)=C1C3(C)C)[C@]1(OC(C)=O)CO[C@@H]1C[C@@H]2O	Panc02	cell growth or viability		CCK-8	72 h		0.0833
N#Cc1cc([N+](=O)[O-])c2sc(C(N)=O)[n+]([O-])c2c1	THP-1	TNF-α release	inhibitor		17 h	LPS-stimulated	2.96
COc1ccc(-c2nc3ccccc3[nH]2)cc1O	MCF7	cell growth or viability		MTT	48 h		29.7

SMILES	cell line	observed	action	technique	time	setting	IC50 [µM]
COc1cc2nc(N3CCN(C(=O)c4ccco4)[C@H]4CCCC[C@H]43)nc(N)c2cc1OC (racemic)	FaDu	cell growth or viability			72 h		14.1
CC(C)C[C@H](NC(=O)[C@H](Cc1ccccc1)NC(=O)c1cnccn1)B(O)O	SK-MEL3	cell growth or viability		ATP luminescence			0.0099
CCCn1cnc2cc(/C=C/C(=O)NO)ccc2c1=O	SW-620	cell growth or viability		SRB	48 h		1.34
O=c1c(O)c(-c2ccc(O)cc2)oc2cc(O)cc(O)c12	HEp-2	cell growth or viability		WST-1	48 h		30.3
O=C(/C=C/c1ccc2c(=O)n(CC3CCCCC3)cnc2c1)NO	SW-620	cell growth or viability		SRB	48 h		1.44
Cc1ccc2nc(-c3c(F)cccc3Cl)[nH]c2c1	MCF7	cell growth or viability		MTT	48 h		> 100
CC(C)[C@H](N)C(=O)N1CCC[C@H]1B(O)O	NOMO-1	cell growth or viability		ATP luminescence	48 h		0.165
CCN(CC)CCOC(=O)C1(c2ccc([N+](=O)[O-])cc2)CCCC1	FaDu	cell growth or viability			72 h		> 20
O=c1c(O)c(-c2ccc(O)c(O)c2)oc2cc(O)cc(O)c12	HEp-2	cell growth or viability		WST-1	48 h		10.9
CN1/C(=N/c2ccc(Cl)cc2)c2cc(C(N)=O)nc3c(N)c(Cl)c(N)c1c23	Calu-3	cell growth or viability					10.4
CCN(CC)CCNC(=O)COc1ccc(OC)cc1	FaDu	cell growth or viability			72 h		> 20
CCOc1cc(OCC)cc(C(=O)O[C@@H]2CN3Cc4c(cc5c(c4OC)OCO5)[C@@]24C=C[C@H](OC)C[C@@H]34)c1	SAOS-2	cell growth or viability		WST-1			2.8
O=C(/C=C/c1ccc2ncn(CC3CCCC3)c(=O)c2c1)NO	SW-620	cell growth or viability		SRB	48 h		1.19
CN(C)c1ccc(-c2nc3ccccc3[nH]2)cc1	MCF7	cell growth or viability		MTT	48 h		> 100
Clc1ccc(N2CCN(Cc3c[nH]c4ncccc34)CC2)cc1	FaDu	cell growth or viability			72 h		> 20
O=Cc1ccc(CO)o1	HEp-2	cell growth or viability		WST-1	48 h		78.9
c1ccc2c(-c3nc4ccccc4[nH]3)c3ccccc3cc2c1	MCF7	cell growth or viability		MTT	48 h		13.2
CC(=O)CC(c1ccccc1)c1c(O)c2ccccc2oc1=O (centres unmarked)	FaDu	cell growth or viability			72 h		> 20
COc1ccc(C(=O)O[C@@H]2CN3Cc4c(cc5c(c4OC)OCO5)[C@@]24C=C[C@H](OC)C[C@@H]34)cc1	SAOS-2	cell growth or viability		WST-1			> 10
Cc1ccc(O)cc1	B16F0	cell growth or viability		MTT	48 h		1900
CNC[C@H](O)c1ccc(O)c(O)c1	THP-1	TNF-α release	inhibitor		17 h	LPS-stimulated	0.07
O=C(/C=C/c1cccc(S(=O)(=O)Nc2ccccc2)c1)NO	SW-620	cell growth or viability		SRB	48 h		3.23
